Test results published in ChEMBL document CHEMBL1125797, “Synthesis, characterization and myocardial uptake of cationic bis(arene)technetium(I) complexes” (J Med Chem, 1991).

Tests used:
[1] = test system: Rattus norvegicus; test: Biodistribution of compound in rat eye at 360 min after intravenous administration; assay type: ADME, organism-based; conditions: in vivo, 6 h
How it was run: (§1)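 Time course in Sprague-Dawley rats after lateral tail-vein injection of the 99mTc complex in normal saline (~12.5 μCi/mL) at ~25 μCi/kg. Tissues were sampled at the stated times, washed with saline, blotted, weighed and γ-counted to give percent injected dose per g. Values are averages of male and female rats.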

[2] = test system: Rattus norvegicus; test: Biodistribution of compound in rat kidney at 45 min after intravenous administration; assay type: ADME, organism-based; conditions: in vivo, 0.75 h; how it was run: as §1
[3] = test system: Rattus norvegicus; test: Biodistribution of compound in rat eye at 5 min after intravenous administration; assay type: ADME, organism-based; conditions: in vivo; how it was run: as §1
[4] = test system: Rattus norvegicus; test: Biodistribution of compound in rat kidney at 90 min after intravenous administration; assay type: ADME, organism-based; conditions: in vivo, 1.5 h; how it was run: as §1
[5] = test system: Rattus norvegicus; test: Biodistribution of compound in rat liver at 1440 min after intravenous administration; assay type: ADME, organism-based; conditions: in vivo, 24 h; how it was run: as §1
[6] = test system: Rattus norvegicus; test: Biodistribution of compound in rat bone at 360 min after intravenous administration; assay type: ADME, organism-based, Bone element; conditions: in vivo, 6 h; how it was run: as §1
[7] = test system: Rattus norvegicus; test: Biodistribution of compound in rat heart at 180 min after intravenous administration; assay type: ADME, organism-based; conditions: in vivo, 3 h; how it was run: as §1
[8] = test system: Rattus norvegicus; test: Biodistribution of compound in rat gonads at 45 min after intravenous administration; assay type: ADME, organism-based, Gonad; conditions: in vivo, 0.75 h; how it was run: as §1
[9] = test system: Rattus norvegicus; test: Biodistribution of compound in rat bone marrow at 5 min after intravenous administration; assay type: ADME, organism-based; conditions: in vivo; how it was run: as §1
[10] = test system: Rattus norvegicus; test: Biodistribution of compound in rat gonads at 360 min after intravenous administration; assay type: ADME, organism-based, Gonad; conditions: in vivo, 6 h; how it was run: as §1
[11] = test system: Rattus norvegicus; test: Biodistribution of compound in rat bone at 45 min after intravenous administration; assay type: ADME, organism-based, Bone element; conditions: in vivo, 0.75 h; how it was run: as §1
[12] = test system: Rattus norvegicus; test: Biodistribution of compound in rat kidney at 1440 min after intravenous administration; assay type: ADME, organism-based; conditions: in vivo, 24 h; how it was run: as §1
[13] = test system: Rattus norvegicus; test: Biodistribution of compound in rat liver at 360 min after intravenous administration; assay type: ADME, organism-based; conditions: in vivo, 6 h
How it was run: (§2)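 Rats received the 99mTc complex in normal saline (~12.5 μCi/mL) by lateral tail vein injection at ~25 μCi/kg and were killed by cervical dislocation at the stated time. Tissues were washed with saline, blotted, weighed and γ-counted to give percent injected dose/g. Time-course values are averages of male and female rats.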

[14] = test system: Rattus norvegicus; test: Biodistribution of compound in rat liver at 5 min after intravenous administration; assay type: ADME, organism-based; conditions: in vivo; how it was run: as §2
[15] = test system: Rattus norvegicus; test: Biodistribution of compound in rat kidney at 360 min after intravenous administration; assay type: ADME, organism-based; conditions: in vivo, 6 h; how it was run: as §1
[16] = test system: Rattus norvegicus; test: Biodistribution of compound in rat urine at 360 min after intravenous administration; assay type: ADME, organism-based; conditions: in vivo, 6 h; how it was run: as §2
[17] = test system: Rattus norvegicus; test: Biodistribution of compound in rat eye at 90 min after intravenous administration; assay type: ADME, organism-based; conditions: in vivo, 1.5 h; how it was run: as §1
[18] = test system: Rattus norvegicus; test: Biodistribution of compound in rat muscle at 360 min after intravenous administration; assay type: ADME, organism-based, Muscle tissue; conditions: in vivo, 6 h; how it was run: as §2
[19] = test system: Rattus norvegicus; test: Biodistribution of compound in rat brain after 5 min of administration; assay type: ADME, organism-based; conditions: in vivo
[20] = test system: Rattus norvegicus; test: Biodistribution of compound in rat kidney after 5 min of administration.; assay type: ADME, organism-based; conditions: in vivo
How it was run: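 Female Sprague-Dawley rats (150–200 g) received the complex in normal saline (~12.5 μCi/mL) through a lateral tail vein at ~25 μCi/kg. Rats were killed by cervical dislocation 5 min after injection. Tissues were washed with saline, blotted, weighed and γ-counted to give percent injected dose/g tissue.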

[21] = test system: Rattus norvegicus; test: Biodistribution of compound in rat bone marrow at 180 min after intravenous administration; assay type: ADME, organism-based; conditions: in vivo, 3 h; how it was run: as §1
[22] = test system: Rattus norvegicus; test: Biodistribution of compound in rat gonads at 5 min after intravenous administration; assay type: ADME, organism-based, Gonad; conditions: in vivo; how it was run: as §1
[23] = test system: Rattus norvegicus; test: Biodistribution of compound in rat eye at 45 min after intravenous administration; assay type: ADME, organism-based; conditions: in vivo, 0.75 h; how it was run: as §1
[24] = test system: Rattus norvegicus; test: Biodistribution of compound in rat kidney at 5 min after intravenous administration; assay type: ADME, organism-based; conditions: in vivo; how it was run: as §1
[25] = test system: Rattus norvegicus; test: Biodistribution of compound in rat bone at 180 min after intravenous administration; assay type: ADME, organism-based, Bone element; conditions: in vivo, 3 h; how it was run: as §1
[26] = test system: Rattus norvegicus; test: Biodistribution of compound in rat bone marrow at 90 min after intravenous administration; assay type: ADME, organism-based; conditions: in vivo, 1.5 h; how it was run: as §1
[27] = test system: Rattus norvegicus; test: Biodistribution of compound in rat muscle at 5 min after intravenous administration; assay type: ADME, organism-based, Muscle tissue; conditions: in vivo; how it was run: as §2
[28] = test system: Rattus norvegicus; test: Biodistribution of compound in rat heart at 1440 min after intravenous administration; assay type: ADME, organism-based; conditions: in vivo, 24 h; how it was run: as §1
[29] = test system: Rattus norvegicus; test: Biodistribution of compound in rat feces at 360 min after intravenous administration; assay type: ADME, organism-based; conditions: in vivo, 6 h
[30] = test system: Rattus norvegicus; test: Biodistribution of compound in rat lungs at 45 min after intravenous administration; assay type: ADME, organism-based, Lung; conditions: in vivo, 0.75 h; how it was run: as §2
[31] = test system: Rattus norvegicus; test: Biodistribution of compound in rat lungs at 90 min after intravenous administration; assay type: ADME, organism-based, Lung; conditions: in vivo, 1.5 h; how it was run: as §2
[32] = test system: Rattus norvegicus; test: Biodistribution of compound in rat gonads at 1440 min after intravenous administration; assay type: ADME, organism-based, Gonad; conditions: in vivo, 24 h; how it was run: as §1
[33] = test system: Rattus norvegicus; test: Biodistribution of compound in rat heart at 90 min after intravenous administration; assay type: ADME, organism-based; conditions: in vivo, 1.5 h; how it was run: as §1
[34] = test system: Rattus norvegicus; test: Biodistribution of compound in rat bone at 90 min after intravenous administration; assay type: ADME, organism-based, Bone element; conditions: in vivo, 1.5 h; how it was run: as §1
[35] = test system: Rattus norvegicus; test: Biodistribution of compound in rat blood at 180 min after intravenous administration; assay type: ADME, organism-based; conditions: in vivo, 3 h; how it was run: as §1

## Bis(1,2,3,5-tetramethylbenzene)technetium
[1]
  Dose/g: 0.022 % dose
[2]
  Dose/g: 5.4 % dose
[3]
  Dose/g: 0.03 % dose
[4]
  Dose/g: 3.9 % dose/organ
[5]
  Dose/g: 0.2 % dose/organ
[6]
  Dose/g: 1.4 % dose
[7]
  Dose/g: 2.44 % dose
[8]
  Dose/g: 0.089 % dose
[9]
  Dose/g: 0.43 % dose/organ
[10]
  Dose/g: 0.039 % dose
[11]
  Dose/g: 2.6 % dose/organ
[12]
  Dose/g: 0.2 % dose
[13]
  Dose/g: 0.9 % dose/organ
[14]
  Dose/g: 5.6 % dose/organ
[15]
  Dose/g: 1.5 % dose
[16]
  Dose/ml: 11 % dose
[17]
  Dose/g: 0.021 % dose
[18]
  Dose/g: 31 % dose/organ
[19]
  Dose/g: 0.02%
[20]
  Dose/g: 6.7%
[21]
  Dose/g: 0.2 % dose/organ
[22]
  Dose/g: 0.099 % dose
[23]
  Dose/g: 0.023 % dose
[24]
  Dose/g: 7.1 % dose
[25]
  Dose/g: 2.2 % dose/organ
[26]
  Dose/g: 0.28 % dose/organ
[27]
  Dose/g: 44 % dose/organ
[28]
  Dose/g: 1.27 % dose
[29]
  Dose/g: 0.3 % dose
[30]
  Dose/g: 1.5 % dose/organ
[31]
  Dose/g: 1.17 % dose/organ
[32]
  Dose/g: 0.019 % dose
[33]
  Dose/g: 2.78 % dose
[34]
  Dose/g: 3.5 % dose/organ
[35]
  Dose/ml: 0.19 % dose
